Drawing on ChEMBL document CHEMBL1132233, “6-Anilinouracil-based inhibitors of Bacillus subtilis DNA polymerase III: antipolymerase and antimicrobial structure-activity relationships based on substitution at uracil N3” (J Med Chem, 1999), this text covers Ki and MIC for 14 molecules.

Experiment [1] in a line: Compound was tested for inhibitory activity against DNA pol III of Bacillus subtilis. The method, boiled down: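 Homogeneous recombinant B. subtilis DNA pol III was assayed on activated calf thymus DNA. Apparent Ki was determined with a truncated assay lacking the competitor dGTP. Values are the average of three independent experiments.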
A further experiment relates to Bacillus subtilis. Briefly: Minimum inhibitory concentration against Bacillus subtilis. In kind it is functional. The gist of the method:
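Test organism was penicillin-sensitive B. subtilis strain BD54. A log-phase culture was diluted to 10^4 cells/mL in Luria broth. Inhibitors in DMSO were added at 0–100 µM, with final DMSO at 1%. Cultures were incubated 24 h at 37 °C and growth was scored by eye. MIC is the lowest concentration with no apparent growth, averaged over three independent experiments.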

Experiment [2] addresses DNA polymerase III (Bacillus subtilis). Briefly: Compound was tested for inhibitory activity against DNA polymerase III of Bacillus subtilis.

Converted amounts (≈) assume the structure as drawn.

Broadly, the Ki is a measure of affinity in units of concentration, obtained from inhibition or displacement. High values mean lower affinity, low ones higher affinity. The term MIC denotes the smallest concentration in the dilution series that meets the test's criterion for growth inhibition. Regarding `C=CCn1c(=O)cc(Nc2ccc3c(c2)CCC3)[nH]c1=O`, the affinity in experiment [1], expressed as Ki, was 380 nM. This molecule gave an MIC with Bacillus subtilis of 3 µM (≈ 0.85 µg/mL).

In the experiment on Bacillus subtilis, `CCCCn1c(=O)cc(Nc2ccc3c(c2)CCC3)[nH]c1=O` yielded an MIC of 3 µM (≈ 0.898 µg/mL). Moreover, in experiment [2], the affinity corresponds to a Ki of 90 nM.

In experiment [1], `Oc1cc(Nc2ccc3c(c2)CCC3)nc(O)n1` yielded a Ki of 1200 nM. The MIC against Bacillus subtilis was 30 µM (≈ 7.3 µg/mL).

In turn, `CCCn1c(=O)cc(Nc2ccc3c(c2)CCC3)[nH]c1=O` displayed an MIC with Bacillus subtilis of 11 µM (≈ 3.14 µg/mL). Moreover, in experiment [2], the Ki amounted to 310 nM.

Consider `CCc1cc(Nc2cc(=O)n(CCOC)c(=O)[nH]2)ccc1C`, for which, in experiment [1], the Ki was determined as 580 nM. The same molecule showed an MIC in the experiment on Bacillus subtilis of 3 µM (≈ 0.91 µg/mL).

On to `C=CCn1c(=O)cc(Nc2ccc(C)c(CC)c2)[nH]c1=O`, for which affinity in experiment [1] was put at a Ki of 210 nM. The MIC in the experiment with Bacillus subtilis came to 1.5 µM (≈ 0.428 µg/mL).

For the molecule `CCn1c(=O)cc(Nc2ccc3c(c2)CCC3)[nH]c1=O`, the Ki in experiment [1] was 310 nM. In the experiment on Bacillus subtilis, the MIC was determined as 3 µM (≈ 0.814 µg/mL).

For the molecule `CCc1cc(Nc2cc(O)nc(O)n2)ccc1C`, the affinity in experiment [1], expressed as Ki, was 1000 nM. In addition, the MIC in the experiment with Bacillus subtilis amounted to 30 µM (≈ 7.36 µg/mL).

In experiment [1], `CCc1cc(Nc2cc(=O)n(CCCOC)c(=O)[nH]2)ccc1C` had a Ki of 1000 nM. This molecule gave an MIC in the experiment with Bacillus subtilis of 1.5 µM (≈ 0.476 µg/mL).

For the molecule `CCCCCCn1c(=O)cc(Nc2ccc3c(c2)CCC3)[nH]c1=O`, the affinity in experiment [1], expressed as Ki, was 240 nM. In the experiment on Bacillus subtilis, this molecule gave an MIC of more than 100 µM.

In the experiment with Bacillus subtilis, `CCc1cc(Nc2cc(=O)n(CC)c(=O)[nH]2)ccc1C` yielded an MIC of 1.5 µM (≈ 0.41 µg/mL). This molecule also gave a Ki in experiment [2] of 120 nM.

On to `Cn1c(=O)cc(Nc2ccc3c(c2)CCC3)[nH]c1=O`, for which, in experiment [1], the Ki amounted to 1340 nM. The MIC against Bacillus subtilis worked out at 5 µM (≈ 1.29 µg/mL).

In the case of `CCc1cc(Nc2cc(=O)n(CCO)c(=O)[nH]2)ccc1C`, the Ki in experiment [1] is 590 nM. The MIC in the experiment on Bacillus subtilis was found to be 3 µM (≈ 0.868 µg/mL).

`CCc1cc(Nc2cc(=O)n(CCCO)c(=O)[nH]2)ccc1C` registered a Ki in experiment [1] of 730 nM. For the same molecule, in the experiment with Bacillus subtilis, the minimal inhibitory concentration (MIC) amounted to 3 µM (≈ 0.91 µg/mL).
